The results in this text go back to ChEMBL document CHEMBL1149907, “Phenolic glycosides from the filamentous fungus Acremonium sp. BCC 14080” (J Nat Prod, 2008).

pIC50: −log10 of the molar value. Where only a bound is given, the exact number is not on record here.

For assay [1], the system named is Plasmodium falciparum. The experiment in a line: Antimalarial activity against Plasmodium falciparum K1 by microculture radioisotope assay. It counts as functional, organism-based. The method in brief: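 Radioisotope microculture assay of P. falciparum K1 growth, with dihydroartemisinin as the reference antimalarial. IC50 reported as mean ± SD, n = 3.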
Assay [2] concerns Human alphaherpesvirus 1. The experiment in a line: Antiviral activity against HSV1 by colorimetric method. It counts as functional, organism-based. In outline: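 HSV-1 inhibition read by a colorimetric method, with acyclovir as the reference compound. IC50 reported as mean ± SD, n = 3.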
In assay [3] the test system is Vero. The experiment in a line: Cytotoxicity against African green monkey Vero cells by colorimetric method. The conditions noted are these: Chlorocebus sabaeus. It counts as cell-based. The method in brief: (§1)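 Colorimetric cytotoxicity read-out, with ellipticine as the reference compound. Cell types: KB (oral human epidermal carcinoma), BC (human breast cancer), NCI-H187 (human small-cell lung cancer) and Vero (African green monkey kidney fibroblast). IC50 reported as mean ± SD, n = 3.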

Assay [4] relates to NCI-H187. The experiment in a line: Cytotoxicity against human NCI-H187 cells by colorimetric method. It counts as functional, cell-based. In outline:
as §1

Assay [5] has as its system KB. The experiment in a line: Cytotoxicity against human KB cells by colorimetric method. It counts as functional, cell-based. In outline:
as §1

Assay [6] can be described thus: Cytotoxicity against human BC cells by colorimetric method. It counts as functional, cell-based. The method in brief: as §1

Turning to `CCCCCCCc1cc(O)cc(O[C@@H]2O[C@H](CO)[C@@H](OC)[C@H](O)[C@H]2O)c1`, the pIC50 was < 4.60 in assay [1]; < 4.00 in assay [2]; < 4.00 in assay [3]; < 4.30 in assay [4]; < 4.30 in assay [5]; < 4.30 in assay [6].

Molecule `C[C@H]1[C@@H](O)O[C@@H]2O[C@@]3(C)CC[C@H]4[C@H](C)CC[C@@H]1[C@@]24OO3` [ARTENIMOL] showed a pIC50 in assay [1] of 8.41.

With `Cc1c2ccncc2c(C)c2c1[nH]c1ccccc12` [ELLIPTECINE], the pIC50 is 4.99 in assay [3], 5.77 in assay [4], 5.70 in assay [5] and 6.31 in assay [6].

Turning to `CCCCCCCc1cc(O)cc(OC(=O)c2c(CCCCCCC)cc(O)cc2O[C@@H]2O[C@H](CO[C@@H]3O[C@H](CO)[C@H](O)[C@H](O)[C@H]3O)[C@H](O)[C@H](O)[C@H]2O)c1`, the pIC50 is < 5.00 in assay [1]; < 4.30 in assay [2]; 4.49 in assay [3]; < 4.60 in assay [4]; < 4.60 in assay [5]; 4.69 in assay [6].

In the case of `CCCCCCCc1cc(O)cc(OC(=O)c2c(CCCCCCC)cc(O)cc2O[C@@H]2O[C@H](CO)[C@H](O)[C@H](O)[C@H]2O)c1`, the pIC50 in assay [1] was < 5.00; in assay [2], 5.14; in assay [3], 4.36; in assay [4], 4.86; in assay [5], < 4.60; in assay [6], 5.36.

Turning to `CCCCCCCc1cc(O)cc(OC(=O)c2c(O)cc(O)cc2CCCCCCC)c1`, the pIC50 in assay [1] is 5.00; in assay [2], < 4.00; in assay [3] it was 4.46; in assay [4], 4.87; in assay [5] it was 4.89; in assay [6] it was 5.06.

For `Nc1nc2c(ncn2COCCO)c(=O)[nH]1` [ACYCLOVIR], the pIC50 in assay [2] was 4.99.

Broadly, the pIC50 is the negative decadic logarithm of the IC50, by convention in mol/L.
